Values after ≈ are worked out from the molar mass of the structure shown. Active and inactive are the calls of the source. The rule behind the calls is not given here.

The source of these data is ChEMBL document CHEMBL1255436, “Peptide fragments of a beta-defensin derivative with potent bactericidal activity” (Antimicrob Agents Chemother, 2010).

For data set [1], the system named is Staphylococcus aureus. Kind of data set: Antibacterial activity against methicillin-resistant Staphylococcus aureus J2918 after 3 hrs by bactericidal assay. The class given is functional. Conditions: J2918, 3 h. The gist of the method: (§1)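 Mid-log cultures grown in Iso-Sensitest broth, diluted to 1 × 10⁶–5 × 10⁶ CFU/ml in 10 mM potassium phosphate with 1% (vol/vol) Iso-Sensitest broth, pH 7.4. Peptides (monomer made by 10 mM DTT reduction overnight at room temperature, or dimer; oxidation state checked by MS) are incubated with 100 μl cells at 37°C for 3 h. Tenfold dilutions are plated and CFU counted next day. MBC is >99.99% killing, in duplicate on three occasions, taken as the mean. Mann-Whitney U test.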

The subject of data set [2] is Acinetobacter baumannii. Nature of the data set: Antimicrobial activity against Acinetobacter baumannii ATCC 19606 after 3 hrs by bactericidal assay. The note with it: ATCC 19606 = CIP 70.34 = JCM 6841, 3 h. It counts as functional. In short, it runs like this:
as §1

In data set [3] the test system is Staphylococcus aureus. Kind of data set: Antimicrobial activity against Staphylococcus aureus ATCC 25923 after 3 hrs by bactericidal assay. The class given is functional. The note with it: ATCC 25923, 3 h. The gist of the method: as §1
The test system of data set [4] is Enterococcus faecalis. Nature of the data set: Antimicrobial activity against Enterococcus faecalis ATCC 700802 after 3 hrs by bactericidal assay. The class given is functional. Conditions: ATCC 700802, 3 h. In short, it runs like this:
as §1

Data set [5] concerns Pseudomonas aeruginosa. Kind of data set: Antimicrobial activity against Pseudomonas aeruginosa PAO1 after 3 hrs by bactericidal assay. The class given is functional. Conditions: PAO1, 3 h. In short, it runs like this: as §1
Data set [6] relates to Escherichia coli. Nature of the data set: Antimicrobial activity against Escherichia coli ATCC 25922 after 3 hrs by bactericidal assay. Conditions: ATCC 25922, 3 h. It counts as functional. The gist of the method: as §1
In data set [7] the test system is Burkholderia cenocepacia. Nature of the data set: Antimicrobial activity against Burkholderia cenocepacia J2315 after 3 hrs by bactericidal assay. It counts as functional. Conditions: J2315, 3 h.
Data set [8] concerns Pseudomonas aeruginosa. Nature of the data set: Antimicrobial activity against Pseudomonas aeruginosa PAO1 after 3 hrs by bactericidal assay in presence of 200 mM NaCl. The class given is functional, organism-based. In short, it runs like this: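 Mid-log P. aeruginosa was grown in Iso-Sensitest broth and diluted in 10 mM potassium phosphate with 1% broth, pH 7.4, with sodium chloride added. Peptide dilutions were incubated with 1 × 10⁵ to 5 × 10⁵ CFU per 100 μl at 37°C for 3 h, then CFU were plated. MBC is >99.99% kill, the mean of duplicates from three independent runs.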

For data set [9], the system named is Pseudomonas aeruginosa. Nature of the data set: Antimicrobial activity against Pseudomonas aeruginosa PAO1 after 3 hrs by bactericidal assay in presence of 10 mM NaCl. The note with it: PAO1, 3 h. The class given is functional. The gist of the method: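 P. aeruginosa PAO1 at mid-log in Iso-Sensitest broth, diluted to 1 × 10⁶–5 × 10⁶ CFU/ml in 10 mM potassium phosphate/1% Iso-Sensitest broth, pH 7.4, with 10 mM NaCl added. Dimeric peptides are incubated with 100 μl cells at 37°C for 3 h, then plated as tenfold dilutions with CFU counted next day. MBC is >99.99% killing, from duplicates on three occasions. Mann-Whitney U test.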

Data set [10] has as its system Pseudomonas aeruginosa. Kind of data set: Antimicrobial activity against Pseudomonas aeruginosa PAO1 assessed as bacterial killing at 16.5 uM after 3 hrs by bactericidal assay. It counts as functional, organism-based.
Data set [11] deals with Staphylococcus aureus. Kind of data set: Stability of the compound in Staphylococcus aureus ATCC 25923 after 4 hrs by LC-MS analysis. It counts as ADME, organism-based. The gist of the method: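 Peptide is incubated with S. aureus ATCC 25923 for 4 h. Peptide integrity is then assessed by LC-MS as peak area relative to the sample before incubation.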
Data set [12] has as its system Pseudomonas aeruginosa. Kind of data set: Antimicrobial activity against Pseudomonas aeruginosa PAO1 at 20 uM. The class given is functional, organism-based.
For data set [13], the system named is Staphylococcus aureus. Nature of the data set: Antimicrobial activity against Staphylococcus aureus ATCC 25923 at 20 uM. It counts as functional, organism-based.

In general, MBC refers to the lowest tested concentration that kills the bacteria rather than only halting them. Turning to `CC[C@H](C)[C@H](NC(=O)[C@H](CCCNC(=N)N)NC(=O)[C@H](C)NC(=O)[C@H](Cc1ccccc1)NC(=O)[C@H](Cc1ccccc1)NC(=O)[C@H](CCCCN)NC(=O)[C@H](CCCNC(=N)N)NC(=O)[C@H](CC(C)C)NC(=O)[C@@H](NC(=O)[C@H](CCCCN)NC(=O)[C@@H]1CCCN1C(=O)[C@H](CC(C)C)NC(=O)[C@@H](N)Cc1ccccc1)[C@H](C)O)C(=O)N[C@@H](CCCNC(=N)N)C(=O)NCC(=O)NCC(=O)N[C@@H](CCCNC(=N)N)C(=O)N[C@@H](C)C(=O)N[C@@H](C)C(=O)N[C@H](C(=O)N[C@@H](CC(C)C)C(=O)N[C@@H](CC(N)=O)C(=O)N[C@@H](C)C(=O)O)C(C)C`, the MBC in data set [1] is more than 40 µg/mL; in data set [2] it was more than 22 µg/mL; in [3], more than 205 µg/mL; in [4], more than 20 µg/mL; in data set [5], more than 48 µg/mL; in [6], more than 20 µg/mL. The compound also displayed an MBC in [7] of more than 20 µg/mL.

Consider `CC[C@H](C)[C@@H]1NC(=O)[C@H](CCC(N)=O)NC(=O)[C@H](CCC(=O)O)NC(=O)[C@H](CCC(=O)O)NC(=O)[C@H](CCCCN)NC(=O)CNC(=O)[C@H](CC(C)C)NC(=O)[C@@H]2CSSC[C@@H](C(=O)N[C@@H](CCCNC(=N)N)C(=O)N[C@@H](CCCCN)C(=O)N[C@@H](CCCCN)C(=O)N[C@@H](CCCCN)C(=O)O)NC(=O)[C@@H]3CSSC[C@H](NC(=O)[C@H](Cc4ccccc4)NC(=O)[C@H](Cc4ccccc4)NC(=O)[C@H](CCCCN)NC(=O)[C@H](CCCNC(=N)N)NC(=O)[C@H](CC(C)C)NC(=O)[C@@H](NC(=O)[C@H](CCCCN)NC(=O)[C@@H]4CCCN4C(=O)[C@H](CC(C)C)NC(=O)[C@@H](N)Cc4ccccc4)[C@H](C)O)C(=O)N[C@@H](CCCNC(=N)N)C(=O)N[C@@H]([C@@H](C)CC)C(=O)N[C@@H](CCCNC(=N)N)C(=O)NCC(=O)NCC(=O)N[C@@H](CCCNC(=N)N)C(=O)N[C@@H](CSSC[C@H](NC(=O)[C@H](CCCNC(=N)N)NC(=O)CNC1=O)C(=O)N[C@@H](CO)C(=O)N[C@@H](CC(N)=O)C(=O)N[C@@H](CO)C(=O)NCC(=O)N[C@@H](CCCNC(=N)N)C(=O)N[C@@H](CCCCN)C(=O)N3)C(=O)N[C@@H](C)C(=O)N[C@@H](C(C)C)C(=O)N[C@@H](CC(C)C)C(=O)N[C@@H](CC(N)=O)C(=O)N2`, for which the MBC in data set [1] is more than 48 µg/mL; in [2], 0.3 µg/mL (≈ 0.0579 µM); in [3], 1 µg/mL (≈ 0.193 µM); in [4] it was 1.2 µg/mL (≈ 0.231 µM); in [5], 0.3 µg/mL (≈ 0.0579 µM); in [6], more than 205 µg/mL. In addition, in [7], the MBC was determined as 0.6 µg/mL (≈ 0.116 µM).

`CC(C)C[C@H](NC(=O)[C@@H](NC(=O)[C@H](CCCCN)NC(=O)[C@@H]1CCCN1C(=O)[C@H](CC(C)C)NC(=O)[C@@H](N)Cc1ccccc1)[C@H](C)O)C(=O)N[C@@H](CCCNC(=N)N)C(=O)N[C@@H](CCCCN)C(=O)N[C@@H](Cc1ccccc1)C(=O)N[C@@H](Cc1ccccc1)C(=O)O`: the MBC in data set [1] worked out at 2.4 µg/mL (≈ 1.85 µM); in data set [2], 0.75 µg/mL (≈ 0.578 µM); in data set [3], 1.2 µg/mL (≈ 0.925 µM); in [4] it was 1.2 µg/mL (≈ 0.925 µM); in data set [5], 1.3 µg/mL (≈ 1 µM); in data set [6] it was 3 µg/mL (≈ 2.31 µM). In data set [7], the MBC was more than 48 µg/mL. The result in [8] was Active.

Consider `CC[C@H](C)[C@H](NC(=O)[C@H](CCC(N)=O)NC(=O)[C@H](CCC(=O)O)NC(=O)[C@H](CCC(=O)O)NC(=O)[C@H](CCCCN)NC(=O)CNC(=O)[C@H](CC(C)C)NC(=O)[C@H](C)NC(=O)[C@H](CC(N)=O)NC(=O)[C@H](CC(C)C)NC(=O)[C@@H](NC(=O)[C@H](C)NC(=O)[C@H](C)NC(=O)[C@H](CCCNC(=N)N)NC(=O)CNC(=O)CNC(=O)[C@H](CCCNC(=N)N)NC(=O)[C@H](NC(=O)[C@H](CCCNC(=N)N)NC(=O)[C@H](C)NC(=O)[C@H](Cc1ccccc1)NC(=O)[C@H](Cc1ccccc1)NC(=O)[C@H](CCCCN)NC(=O)[C@H](CCCNC(=N)N)NC(=O)[C@@H](N)CC(C)C)[C@@H](C)CC)C(C)C)C(=O)NCC(=O)N[C@@H](CCCNC(=N)N)C(=O)N[C@@H](C)C(=O)N[C@@H](CO)C(=O)N[C@@H](CC(N)=O)C(=O)N[C@@H](CO)C(=O)NCC(=O)N[C@@H](CCCNC(=N)N)C(=O)N[C@@H](CCCCN)C(=O)N[C@@H](CS)C(=O)N[C@@H](C)C(=O)N[C@@H](CCCNC(=N)N)C(=O)N[C@@H](CCCCN)C(=O)N[C@@H](CCCCN)C(=O)N[C@@H](CCCCN)C(=O)O`, for which the MBC in data set [1] came to 2.5 µg/mL (≈ 0.563 µM); in data set [3], 1.4 µg/mL (≈ 0.315 µM); in data set [4], 1.25 µg/mL (≈ 0.281 µM); in data set [5], 0.7 µg/mL (≈ 0.158 µM); in data set [6], 2.5 µg/mL (≈ 0.563 µM). For the same compound, the result in data set [8] was Active.

Take H-AAVLNA-OH: the minimum bactericidal concentration (MBC) in data set [3] and in data set [5] was more than 83.5 µg/mL throughout.

As for H-AAVLNALGKEEQIGRASNSGRKCARKKK-OH, the MBC in data set [1] was more than 10 µg/mL; in data set [2], more than 10 µg/mL; in [3] it was more than 16.5 µg/mL; in [4] it was more than 5 µg/mL; in data set [5], more than 16.5 µg/mL; in [6] it was more than 10 µg/mL.

For the compound “H-FFARIRGGRAAVLNALGKEEQIGRASNSGRKCARKKK-OH”, the MBC in data set [9] was determined as 10 µM; in [1] it was 2.2 µg/mL; in data set [2] it was 2.9 µg/mL; in [3], 1.5 µg/mL; in data set [4], 1.9 µg/mL; in data set [5], 1.1 µg/mL. In addition, in data set [6], the MBC was 10 µg/mL.

As for H-GGRAAVLNALGKEEQIGRASNSGRKCARKKK-OH, in data set [10], the outcome was inactive. The MBC was more than 10 µg/mL in [1]; more than 10 µg/mL in [2]; more than 15.2 µg/mL in [3]; more than 5 µg/mL in data set [4]; more than 15.2 µg/mL in [5]; more than 10 µg/mL in data set [6]. Moreover, the Stability result in data set [11] was “Stable”.

Take H-IRGGRAAVLNALGKEEQIGRAS-OH: the MBC in data set [1] was more than 22 µg/mL; in data set [2], 2.4 µg/mL; in data set [3], more than 48 µg/mL; in data set [4] it was 4.8 µg/mL; in data set [5] it was 1.2 µg/mL; in data set [6] it was 38.6 µg/mL. Further, in data set [7], the MBC was more than 205 µg/mL.

H-LGKEEQIGRASNSGRKCARKKK-OH: the minimum bactericidal concentration (MBC) in data set [1] is more than 205 µg/mL; in data set [2], more than 48 µg/mL; in [3] it was 1.2 µg/mL; in [4] it was 0.6 µg/mL; in [5], more than 33 µg/mL; in [7] it was more than 22 µg/mL.

Regarding H-LRKFFARIRGGR-OH, the MBC in [1] was 7.1 µg/mL; in data set [2], 19 µg/mL; in data set [3], 12.1 µg/mL; in data set [4], more than 22 µg/mL; in [7] it was 16.5 µg/mL. Moreover, in [8], the outcome was Active.

On to H-RGGRAAVLNA-OH, for which the MBC in data set [1] was 1.2 µg/mL; in data set [2], more than 205 µg/mL; in data set [3], more than 22 µg/mL; in data set [4] it was more than 48 µg/mL; in data set [5] it was 1.2 µg/mL; in [6], 9.6 µg/mL. This compound came in with an MBC in [7] of 38.6 µg/mL.

Turning to H-RIRGGRAAVLNA-OH, the outcome in [12] and in data set [13] was inactive.

Regarding H-RIRGGRAAVLNALGKEEQIGRASNSGRKCARKKK-OH, the MBC in data set [1] is more than 10 µg/mL; in data set [2] it was 2.5 µg/mL; in [3] it was 5.9 µg/mL; in [4], more than 5 µg/mL; in data set [5], 1.7 µg/mL; in data set [6], more than 10 µg/mL.
